Rpn11 block: Rpn11 (PSMD14) deubiquitinase inhibitors, primary screen, biochemical, fluorescence polarization, uHTS | 26S proteasome non-ATPase regulatory subunit 14 (Homo sapiens), O00487 | human 26S proteasome, Ub4-pepOG fluorescence polarization; 20S core pre-blocked with epoxomicin | inhibition, % at 20 µM | 360,000 tested, 0.59% active;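 active means inhibition at 20 µM, scaled to each plate's controls, above about 33%, limit read from the data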
Target sequence (O00487 whole entry, looked up): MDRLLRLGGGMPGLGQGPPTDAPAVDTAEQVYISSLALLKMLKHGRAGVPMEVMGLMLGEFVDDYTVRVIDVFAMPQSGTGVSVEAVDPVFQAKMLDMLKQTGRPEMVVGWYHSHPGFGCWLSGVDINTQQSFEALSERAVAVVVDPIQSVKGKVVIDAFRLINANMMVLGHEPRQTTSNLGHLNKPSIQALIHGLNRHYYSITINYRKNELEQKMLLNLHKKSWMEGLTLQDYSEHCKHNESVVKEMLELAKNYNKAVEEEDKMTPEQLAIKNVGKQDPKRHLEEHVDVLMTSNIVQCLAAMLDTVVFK
LMPTP block: LMPTP phosphatase inhibitors, primary screen, biochemical, fluorescence intensity, uHTS | Low molecular weight phosphotyrosine protein phosphatase (Homo sapiens), P24666 | recombinant LMPTP-A, OMFP fluorogenic substrate | inhibition, % at 20 µM | 360,000 tested, 0.22% active;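 active means compounds that cut the enzyme signal by at least half of the control window in the single-dose screen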;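 further: plate controls were DMSO wells with enzyme plus substrate for no effect and substrate without enzyme for full effect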
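Assay system: LMPTP-A phosphatase enzyme | Input: 0.625 nM enzyme | Also added: Fluorogenic phosphatase substrate OMFP at 400 µM final | Compound dosing: One test concentration per compound, 20 µM, with 3% DMSO overall | Schedule: 50 min enzyme reaction at room temperature, protected from light | Signal: Fluorescence intensity | Benchmarks: no-enzyme and uninhibited controls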
DNMT1 inh: human DNMT1 methyltransferase inhibitors, primary screen, biochemical, molecular beacon, fluorescence, HinP1I cleavage, uHTS. AID 588458, 2011. inhibition (reported as % activation of signal), % at 10 µM. 360,000 tested, 0.83% active. DNA (cytosine-5)-methyltransferase 1 (Homo sapiens), P26358; in the data active means inhibition above about 50%
STEP inh: STEP phosphatase inhibitors, primary screen, biochemical, fluorescence intensity, uHTS; Tyrosine-protein phosphatase non-receptor type 5 (Homo sapiens), P54829; recombinant STEP, OMFP fluorogenic substrate; inhibition, % at 20 µM; 360,000 tested, 0.25% active;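 active means inhibition at 20 µM, scaled per plate between control wells, above about 37%, limit read from the data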;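 further: 0% = DMSO with enzyme and substrate and 100% = substrate only without enzyme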
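Material: STEP (striatal-enriched tyrosine phosphatase) enzyme, cell-free; Compound dosing: 20 µM single dose in 1% DMSO; Technique: fluorescence read at 480 nm ex / 540 nm em; Times: reaction 20 min, ambient temperature; Medium: 50 mM Bis-Tris pH 6.0 with 2.5 mM DTT and 0.005% Tween 20; Also added: OMFP at 25 µM.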
Scp-1 inhibitor: Scp-1 phosphatase inhibitors, primary screen, biochemical, colorimetric, uHTS | Carboxy-terminal domain RNA polymerase II polypeptide A small phosphatase 1 (Homo … | Recombinant Scp1, phosphopeptide, malachite green phosphate absorbance | inhibition, % at 20 µM | 340,000 tested, 0.88% active | AID 493091, 2011;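 active means inhibition above about 50% at 20 µM, limit read from the data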;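 further: plate controls were DMSO wells with enzyme for no effect and wells lacking enzyme for full effect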
Target sequence (Q9GZU7 76-261 limits assumed): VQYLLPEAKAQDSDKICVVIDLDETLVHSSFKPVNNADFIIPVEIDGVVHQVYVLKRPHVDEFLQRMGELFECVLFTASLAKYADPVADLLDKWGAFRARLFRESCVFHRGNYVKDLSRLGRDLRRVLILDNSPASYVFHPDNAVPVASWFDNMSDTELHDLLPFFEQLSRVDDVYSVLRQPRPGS
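Test system – truncated SCP-1 phosphatase (76-261aa) · Reagent – Phosphorylated 17-residue peptide substrate · Incubation – 45 min room-temperature reaction, 5 min colour, 30 min stabiliser · Detection – colorimetric phosphate reagent with accelerator and stabiliser, absorbance at 630 nm · Measure – % inhibition at 20 µM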
SUMO1 PPI mod: modulators of SUMO1 protein-protein interactions, primary screen, biochemical, uHTS; Small ubiquitin-related modifier 1 (Homo sapiens), P63165; inhibition, % at 20 µM; SUMO1 binding to a labelled peptide, TR-FRET, 1 h; 360,000 tested, 0.33% active; in the data active means inhibition above about 37%
Target sequence (P63165 whole entry, looked up): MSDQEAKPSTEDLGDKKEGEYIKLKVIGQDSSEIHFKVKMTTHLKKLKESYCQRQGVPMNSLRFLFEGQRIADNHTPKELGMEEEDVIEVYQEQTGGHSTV
DNMT1 inh conf: DNMT1 methyltransferase inhibitor retest, confirmation, biochemical, molecular beacon, fluorescence, single concentration. shares compounds with DNMT1 inh. DNMT1 molecular beacon HinP1I cleavage. inhibition, % at 10 µM. 2,300 tested, 8% active. AID 602385, 2012;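 active means average inhibition of at least 30% in the single-concentration confirmation test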
DNMT1 interf: shows spectral interference in the DNMT1 beacon assay | DNMT1 molecular beacon spectral interference counterscreen, fluorescence 485/520 | shares compounds with DNMT1 inh | 2,300 tested, 1% active | activation (fluorescence interference), % at 10 µM;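 active means activation of at least 30% at 10 µM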;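 further: DNMT1 catalytic domain with a HinP1I cleavage step and a FAM/dabcyl DNA beacon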
Starred values were filed as active, the others as inactive. Rows were chosen to be rich in hits. Some 2.3% of all compounds tested hit in one or more screens of this group.

For Cc1ccccc1-n1c(C)cc(/C=N/Nc2ccc([N+](=O)[O-])cn2)c1C the results were Rpn11 block 21.5, LMPTP block 2.5, DNMT1 inh 1.7, STEP inh -1.9, Scp-1 inhibitor 11.7 and SUMO1 PPI mod -18.9.
Screening CC(=O)c1ccc(N2CCN(C(=O)Cc3n[nH]c(=O)c4ccccc34)CC2)cc1 returned Rpn11 block 1.2, LMPTP block 0.2, DNMT1 inh 66.0*, STEP inh -1.1, Scp-1 inhibitor -3.5, SUMO1 PPI mod 0.4, DNMT1 inh conf 1.1 and DNMT1 interf 1.2.
O=C(O)c1cccc(NC(=O)c2ccc(COc3ccc(Cl)cc3)cc2)c1 was read as Rpn11 block 1.6, LMPTP block 2.0, DNMT1 inh 1.5, STEP inh -2.3, Scp-1 inhibitor 1.3 and SUMO1 PPI mod 16.1.
C=CCNC(=O)c1ccc2c(c1)nnn2C was read as Rpn11 block -2.5, LMPTP block -1.5, DNMT1 inh 3.8, STEP inh -2.1, Scp-1 inhibitor -12.1 and SUMO1 PPI mod -0.2.
Screening COCCCNC1=C(Cl)C(=O)c2ccccc2C1=O returned Rpn11 block -0.1, LMPTP block 1.8, DNMT1 inh -23.5, STEP inh 3.9, Scp-1 inhibitor 17.1 and SUMO1 PPI mod -44.1.
`O=C(O)c1cc(-c2ccco2)nn1-c1ccc(Cl)cc1` gave Rpn11 block 22.5, LMPTP block 10.8, DNMT1 inh 96.4*, STEP inh 11.2, Scp-1 inhibitor 66.8*, SUMO1 PPI mod 25.3, DNMT1 inh conf 12.2 and DNMT1 interf 2.8.
Screening C[C@@H]1CN([C@@H](C)CO)C(=O)c2cccc(NS(C)(=O)=O)c2O[C@H]1CN(C)Cc1ccc(Oc2ccccc2)cc1 returned Rpn11 block -4.1, LMPTP block -1.3, DNMT1 inh -9.0, STEP inh -0.8, Scp-1 inhibitor 1.7 and SUMO1 PPI mod -1.1.
Screening O=C(CSc1nnc(SCc2ccccc2)s1)N/N=C/C=C\c1ccco1 returned Rpn11 block 32.2, LMPTP block 28.3, DNMT1 inh 88.3*, STEP inh 2.6, Scp-1 inhibitor 81.5*, SUMO1 PPI mod 12.9, DNMT1 inh conf 8.9 and DNMT1 interf -1.3.
Screening COc1ccc(OC)c2sc(NC(=O)c3ccc(Cl)s3)nc12 returned Rpn11 block 2.3, LMPTP block 7.1, DNMT1 inh 60.8*, STEP inh 1.2, Scp-1 inhibitor -11.9, SUMO1 PPI mod -1.2, DNMT1 inh conf 6.3 and DNMT1 interf 0.0.
For Cc1nc(NCc2ccc3c(c2)OCO3)c2nnn(Cc3ccccc3)c2n1 the results were Rpn11 block 1.3, LMPTP block -0.4, DNMT1 inh 54.8*, STEP inh -0.7, Scp-1 inhibitor 2.9, SUMO1 PPI mod 6.0, DNMT1 inh conf 3.0 and DNMT1 interf 3.4.
O=C(COc1ccc(/C=N/NC(=O)c2ccccc2Br)cc1)Nc1ccccc1 was read as Rpn11 block -4.2, LMPTP block 0.4, DNMT1 inh -4.5, STEP inh -0.8, Scp-1 inhibitor -7.7 and SUMO1 PPI mod -3.6.
For CC(=O)Nc1ccc(C(=O)OCC(=O)NC2CCCCCC2)cc1 the results were Rpn11 block -0.4, LMPTP block -2.2, DNMT1 inh 1.8, STEP inh 0.5 and SUMO1 PPI mod 0.9.
OCC[C@@H]1C[C@H](O)[C@@H](O)[C@@]2(OCCCc3cc(C(F)(F)F)ccc32)O1 was read as Rpn11 block 0.7, LMPTP block -1.0, DNMT1 inh 1.1, STEP inh 1.1 and SUMO1 PPI mod 0.7.
`C/C(=C\c1ccc(C(=O)O)cc1)c1ccc2c(c1)C(C)(C)CCC2(C)C` gave Rpn11 block 9.8, LMPTP block -0.8, DNMT1 inh 51.9*, STEP inh -2.0, Scp-1 inhibitor -6.2, SUMO1 PPI mod 11.0, DNMT1 inh conf 21.1 and DNMT1 interf 0.1.
For Cc1nn(-c2cccc(Cl)c2)c2nc(-c3ccco3)cc(C(=O)O)c12 the results were Rpn11 block 15.8, LMPTP block 0.5, DNMT1 inh 71.5*, STEP inh -1.4, Scp-1 inhibitor 13.8, SUMO1 PPI mod 39.9*, DNMT1 inh conf 3.2 and DNMT1 interf 2.4.
COc1ccc2[nH]c(O)c(N=NC(=O)c3ccc(NS(=O)(=O)c4cccs4)cc3)c2c1 was read as Rpn11 block -5.9, LMPTP block 5.0, DNMT1 inh 22.8, STEP inh 3.3, Scp-1 inhibitor 23.9 and SUMO1 PPI mod 10.5.
Screening O=C(N/N=C/c1ccccc1)c1n[nH]c2c1CCCC2 returned Rpn11 block -2.4, LMPTP block 0.7, DNMT1 inh -1.2, STEP inh 0.5, Scp-1 inhibitor 6.7 and SUMO1 PPI mod -4.5.
For Cc1ccc(C(=O)OC(C)C(=O)NC2CCCCC2C)s1 (centres undefined) the results were Rpn11 block 1.9, LMPTP block -0.1, DNMT1 inh 82.8*, STEP inh 3.4, Scp-1 inhibitor -1.7, SUMO1 PPI mod 7.5, DNMT1 inh conf 1.8 and DNMT1 interf 3.4.
Screening CCn1c(CC(=O)Nc2ccccc2)n[nH]c1=S returned Rpn11 block -0.2, LMPTP block -3.8, DNMT1 inh 82.1*, STEP inh -3.9, Scp-1 inhibitor -12.1, SUMO1 PPI mod 1.6, DNMT1 inh conf 6.1 and DNMT1 interf 7.2.
Screening CC(C)CCNC(=O)CN(Cc1ccccc1)C(=O)CCC(=O)Nc1ccccn1 returned Rpn11 block -2.3, LMPTP block -1.1, DNMT1 inh 1.5, STEP inh -0.3, Scp-1 inhibitor -3.0 and SUMO1 PPI mod 0.8.
`CC1C/C(=N/O)C(C)CN1` (centres undefined) gave Rpn11 block 1.3, LMPTP block -0.4, DNMT1 inh 1.9, STEP inh 1.7, Scp-1 inhibitor -4.5 and SUMO1 PPI mod -2.7.
